Assay results reported in ChEMBL document CHEMBL2384926, “Asperterrestide A, a cytotoxic cyclic tetrapeptide from the marine-derived fungus Aspergillus terreus SCSGAF0162” (J Nat Prod, 2013).

Columns and labels:
MOLT-4 = test: Cytotoxicity against human MOLT4 cells by MTT assay; assay type: functional, cell-based
Method in brief: (§1)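 MTT assay on the human tumour lines U937 (leukemic monocyte lymphoma), K562 (erythroid leukemia), BGC-823 (gastric carcinoma), MOLT-4 (acute lymphoblastic leukemia), MCF-7 (breast adenocarcinoma) and A549 (lung carcinoma). Taxol served as the positive control. Values reported as IC50.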

Influenza A virus [1] = test: Antiviral activity against Influenza A virus (A/WSN/1933(H1N1)) infected in dog MDCK cells after 3 days by CPE assay; assay type: functional, organism-based; details: 72 h
Method in brief: (§2)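 Cytopathic effect (CPE) assay measuring inhibition of virus replication in MDCK cells. Strains were A/WSN/33 (H1N1, M2-resistant) and A/Hong Kong/8/68 (H3N2, M2-sensitive). Ribavirin served as the positive control. Values reported as IC50.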

U-937 = test: Cytotoxicity against human U937 cells by MTT assay; assay type: functional, cell-based; method in brief: as §1
Influenza A virus [2] = test: Antiviral activity against Influenza A virus A/Hong Kong/8/68(H3N2) infected in dog MDCK cells after 3 days by CPE assay; assay type: functional, organism-based; details: 72 h; method in brief: as §2
BGC-823 = test: Cytotoxicity against human BGC823 cells by MTT assay; assay type: functional, cell-based; method in brief: as §1
K562 = test: Cytotoxicity against human K562 cells by MTT assay; assay type: functional, cell-based; method in brief: as §1

| SMILES | IC50 (MOLT-4) [µM] | IC50 (Influenza A virus [1]) [µM] | IC50 (U-937) [µM] | IC50 (Influenza A virus [2]) [µM] | IC50 (BGC-823) [µM] | IC50 (K562) [µM] |
| --- | --- | --- | --- | --- | --- | --- |
| CC[C@@H](C)[C@H]1NC(=O)[C@@H](C)NC(=O)c2ccccc2NC(=O)[C@@H]([C@@H](O)c2ccccc2)N(C)C1=O | 6.2 | 15 | 6.4 | 8.1 | – | – |
| CC(=O)O[C@H]1C(=O)[C@@]2(C)[C@H]([C@H](OC(=O)c3ccccc3)[C@]3(O)C[C@H](OC(=O)[C@H](O)[C@@H](NC(=O)c4ccccc4)c4ccccc4)C(C)=C1C3(C)C)[C@]1(OC(C)=O)CO[C@@H]1C[C@@H]2O [PACLITAXEL] | 0.0018 | – | 0.0019 | – | 0.0035 | 0.0049 |
| NC(=O)c1ncn([C@@H]2O[C@H](CO)[C@@H](O)[C@H]2O)n1 [RIBAVIRIN] | – | 20.2 | – | 0.41 | – | – |
